Results from ChEMBL document CHEMBL1123617, “Antipsychotic activity of substituted gamma-carbolines” (J Med Chem, 1987).
Blank lines part the entries; values can stand above or below the molecule they belong to.

How the values were obtained:
[1] = molecular target: T1, Serotonin 2 (5-HT2) receptor (Rattus norvegicus, UniProt P30994+P08909+P14842); test: In vitro 5-hydroxytryptamine 2 receptor affinity by using [3H]spiperone as the radioligand in rat cortical tissue; value may range from 23 to 187
Rattus norvegicus [2] = test: Potential antipsychotic activity was assessed by measuring the ability to block the conditioned avoidance response(CAR) in rats on oral administration; value may range from 6 to 63; assay type: functional
Outline: (§1)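 Each session had 60 trials, with a control session before every drug run. Trials with no avoidance response (avoidance block) were summed over rats at each dose and expressed as a percentage of total trials. Control avoidance was set at 100%. The dose giving 50% block (AB50) was fitted by least squares.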

Rattus norvegicus [3] = test: Potential antipsychotic activity was assessed by measuring the ability to block the conditioned avoidance response(CAR) in rats on oral administration; assay type: functional
Mus musculus [4] = test: Ability to inhibit apomorphine (APO) induced climbing behavior in mice by intraperitoneal administration of compound.; value may range from 1 to 23; assay type: functional; details: ip
Mus musculus [5] = test: Ability to inhibit apomorphine (APO) induced stereotyped behavior in mice by intraperitoneal administration of compound; value may range from 22 to 31; assay type: functional; details: ip
D(2) dopamine receptor [6] = molecular target: T2, D(2) dopamine receptor (Rattus norvegicus, UniProt P61169); test: In vitro Dopamine receptor D2 affinity by using [3H]spiperone as the radioligand in rat limbic system at 1 uM concentration of compound; value may range from 1 to 2; assay type: tissue-based
T2 sequence (P61169 whole entry): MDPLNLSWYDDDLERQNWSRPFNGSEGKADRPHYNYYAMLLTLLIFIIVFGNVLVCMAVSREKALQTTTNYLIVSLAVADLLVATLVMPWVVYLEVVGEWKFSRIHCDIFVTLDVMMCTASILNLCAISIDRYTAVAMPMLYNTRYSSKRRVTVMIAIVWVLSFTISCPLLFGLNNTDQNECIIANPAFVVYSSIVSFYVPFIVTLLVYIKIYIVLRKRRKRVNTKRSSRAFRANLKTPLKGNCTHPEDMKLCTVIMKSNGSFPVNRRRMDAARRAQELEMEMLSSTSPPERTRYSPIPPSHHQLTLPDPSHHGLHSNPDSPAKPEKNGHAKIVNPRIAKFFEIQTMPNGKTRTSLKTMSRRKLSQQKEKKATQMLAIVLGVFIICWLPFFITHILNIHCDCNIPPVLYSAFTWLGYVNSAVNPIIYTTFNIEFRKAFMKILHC

[7] = molecular target: D(2) dopamine receptor (Rattus norvegicus) (UniProt P61169); test: In vitro Dopamine receptor D2 affinity by using [3H]spiperone as the radioligand in rat limbic system at 1 uM concentration of compound at 1 uM; assay type: tissue-based
Chain of D(2) dopamine receptor (Rattus norvegicus) (P61169 whole entry): as above

Rattus norvegicus [8] = test: Potential antipsychotic activity was assessed by measuring the ability to block the conditioned avoidance response(CAR) in rats on oral administration.; assay type: functional
Rattus norvegicus [9] = test: Potential antipsychotic activity was assessed by measuring the ability to block the conditioned avoidance response(CAR) in rats on oral administration; value may range from 10 to 34; assay type: functional; outline: as §1
[10] = molecular target: T1, Serotonin 2 (5-HT2) receptor; test: In vitro 5-hydroxytryptamine 2 receptor affinity by using [3H]spiperone as the radioligand in rat cortical tissue.; value may range from 140 to 980
D(2) dopamine receptor [11] = molecular target: T2, D(2) dopamine receptor; test: In vitro Dopamine receptor D2 affinity by using [3H]spiperone as the radioligand in rat limbic system at 1 uM concentration of compound; value may range from 0.7 to 1.5; assay type: tissue-based
[12] = molecular target: D(2) dopamine receptor (Rattus norvegicus) (UniProt P61169); test: In vitro Dopamine receptor D2 affinity by using [3H]spiperone as the radioligand in rat limbic system at 1 uM concentration of compound; assay type: tissue-based
D(2) dopamine receptor [13] = molecular target: T2, D(2) dopamine receptor; test: In vitro Dopamine receptor D2 affinity by using [3H]spiperone as the radioligand in rat limbic system at 1 uM concentration of compound; value may range from 72 to 141; assay type: tissue-based
Rattus norvegicus [14] = test: Potential antipsychotic activity was assessed by measuring the ability to block the conditioned avoidance response(CAR) in rats on oral administration; indicates insignificant activity; assay type: functional
Rattus norvegicus [15] = test: Potential antipsychotic activity was assessed by measuring the ability to block the conditioned avoidance response(CAR) in rats on oral administration; value may range from 26 to 51; assay type: functional; outline: as §1
[16] = molecular target: T1, Serotonin 2 (5-HT2) receptor; test: In vitro 5-hydroxytryptamine 2 receptor affinity by using [3H]spiperone as the radioligand in rat cortical tissue; value may range from 197 to 341
[17] = molecular target: D(2) dopamine receptor (Rattus norvegicus) (UniProt P61169); test: In vitro Dopamine receptor D2 affinity by using [3H]spiperone as the radioligand in rat limbic system at 1 uM; assay type: tissue-based
D(2) dopamine receptor [18] = molecular target: T2, D(2) dopamine receptor; test: In vitro Dopamine receptor D2 affinity by using [3H]spiperone as the radioligand in rat limbic system at 1 uM concentration of compound; value may range from 20 to 130; assay type: tissue-based
Mus musculus [19] = species on record: Mus musculus; test: animal or person; details: ip
Mus musculus [20] = species on record: Mus musculus; test: animal or person; details: ip; remark: listed apart in the source
D(2) dopamine receptor [21] = molecular target: T2, D(2) dopamine receptor; test: In vitro Dopamine receptor D2 affinity by using [3H]-Spiperone as the radioligand in rat limbic system at 1 uM concentration of compound; value may range from 4 to 15; assay type: tissue-based

SMILES: Cl.Fc1ccc(-n2c3c(c4cc(F)ccc42)CN(CCc2ccncc2)CC3)cc1
Ki [1]: 55 nM | AB50 (Rattus norvegicus [2]): 16 mg/kg

SMILES: CN1CCN(C2=Nc3cc(Cl)ccc3Nc3ccccc32)CC1 [CLOZAPINE]
AB50 (Rattus norvegicus [3]): 11 mg/kg | ED50 (Mus musculus [4]): 5 mg/kg | ED50 (Mus musculus [5]): 26 mg/kg

SMILES: Fc1ccc(-n2c3c(c4cc(F)ccc42)CN(CCCCc2ccnc4ccccc24)CC3)cc1
Ki (D(2) dopamine receptor [6]): 1 nM

SMILES: Cl.Clc1ccc2[nH]c3c(c2c1)CN(CCc1ccc2ccccc2n1)CC3
AB50 (Rattus norvegicus [8]): >40 mg/kg

SMILES: O=C(CCCN1CCC(O)(c2ccc(Cl)cc2)CC1)c1ccc(F)cc1 [HALOPERIDOL]
ED50 (Mus musculus [19]): 0.1 mg/kg | ED50 (Mus musculus [20]): 0.1 mg/kg | AB50 (Rattus norvegicus [8]): 0.2 mg/kg

SMILES: Fc1ccc(-n2c3c(c4cc(F)ccc42)CN(CCCCc2ccncc2)CC3)cc1
Ki (D(2) dopamine receptor [21]): 7 nM

Continued, in another order:

inhibition [7]: 41%
SMILES: Cl.c1ccc2c3c([nH]c2c1)CCN(CCCCc1ccncc1)C3
AB50 (Rattus norvegicus [8]): >20 mg/kg

Ki [10]: 480 nM
SMILES: Cl.Fc1ccc2[nH]c3c(c2c1)CN(CCCCc1ccncc1)CC3
AB50 (Rattus norvegicus [9]): 15 mg/kg

Ki (D(2) dopamine receptor [11]): 1 nM
SMILES: Cl.Fc1ccc(-n2c3c(c4cc(F)ccc42)CN(CCc2ccc4ccccc4n2)CC3)cc1
AB50 (Rattus norvegicus [8]): 40 mg/kg

inhibition [12]: 33%
SMILES: c1ccc(CCN2CCc3[nH]c4ccccc4c3C2)nc1

Ki (D(2) dopamine receptor [13]): 103 nM
SMILES: Cl.Clc1ccc2[nH]c3c(c2c1)CN(CCc1ccccn1)CC3
AB50 (Rattus norvegicus [14]): >40 mg/kg

Ki [16]: 252 nM | inhibition [17]: 43%
SMILES: Cl.c1cncc(CCCN2CCc3[nH]c4ccccc4c3C2)c1
AB50 (Rattus norvegicus [15]): 33 mg/kg

Ki (D(2) dopamine receptor [18]): 60 nM
SMILES: c1cnc(N2CCN(CCCN3CCc4[nH]c5ccccc5c4C3)CC2)nc1
